For test [1], the target named is GABA-A receptor; anion channel. Kind of test: Inhibition of 0.6 nM [3H]flunitrazepam binding to GABA-A central benzodiazepine receptor of rat forebrain membrane. In outline:
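Rat forebrain membranes with [3H]flunitrazepam at 0.6 nM, modified Squires–Braestrup method. IC50 (nM) read from displacement curves of at least four concentrations, each in triplicate.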

The species entered for the next test is Rattus norvegicus. Kind of test: Minimum Effective Dose (MED) was measured using Food-Conflict test in rats. Type of test: functional. The conditions noted are these: read-out: MED. Put shortly:
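Male Lister rats on alternating schedule: five 4-min FI30 unpunished and 3-min FR5 punished components (food-motivated). Oral dosing, first at 50 mg/kg in four rats, then at decreasing doses if active until the minimum effective dose was reached.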

`CCCCc1cc(OC)nc2nc(C(=O)c3ccccc3)cn12`: in test [1], the half-maximal inhibitory concentration (IC50) was 340 nM. In addition, in the test listed under Rattus norvegicus, the minimal effective dose came out at 10 mg/kg.

Compound `CCc1cc(OC)nc2nc(C(=O)c3ccccc3)cn12` displayed an IC50 in test [1] of 295 nM. In addition, the minimal effective dose in the test listed under Rattus norvegicus amounted to 2 mg/kg.

Take `COc1ccc(C(=O)c2cn3c(cc(OC)c4ccccc43)n2)cc1`: in test [1], the IC50 came out at 37 nM. Moreover, the minimal effective dose in the test filed under Rattus norvegicus was greater than 50 mg/kg.

As for `CCCC(=O)c1cn2c(cc(OC)c3cc(CC)ccc32)n1`, the IC50 in test [1] came out at 535 nM. The minimal effective dose in the test listed under Rattus norvegicus turned out to be 20 mg/kg.

The compound `CCCCc1ccc2c(c1)c(OC)cc1nc(C(=O)c3ccccc3)cn12` gave an IC50 in test [1] of 25 nM. In the test filed under Rattus norvegicus, the minimal effective dose was 10 mg/kg.

On to `CCCc1c(SC)nc2nc(C(=O)c3ccccc3)cn2c1CC`, for which the IC50 in test [1] was found to be 47 nM. Besides, in the test filed under Rattus norvegicus, the minimal effective dose turned out to be 10 mg/kg.

Consider `CSc1nc2nc(C(=O)c3ccccc3)cn2c2c1CCC(C)C2` (configuration not stated), for which the IC50 in test [1] came out at 76 nM. Besides, in the test listed under Rattus norvegicus, the minimal effective dose amounted to 50 mg/kg.

In test [1], `C=CCc1c(OC)nc2nc(C(=O)c3ccccc3)cn2c1CC` registered an IC50 of 42 nM. Further, in the test listed under Rattus norvegicus, the minimal effective dose came to 10 mg/kg.

The compound `CCCc1c(OC)nc2nc(C(=O)c3ccccc3)cn2c1CC` displayed an IC50 in test [1] of 34 nM. The minimal effective dose in the test filed under Rattus norvegicus is 10 mg/kg.

The compound `COc1nc2nc(C(=O)c3ccccc3)cn2c2c1CSCC2` gave an IC50 in test [1] of 185 nM. Further, in the test listed under Rattus norvegicus, the minimal effective dose worked out at 20 mg/kg.

In turn, `CSc1cc(C)n2cc(C(=O)c3ccccc3)nc2n1` registered an IC50 in test [1] of 190 nM. Also, the minimal effective dose in the test listed under Rattus norvegicus is 5 mg/kg.

Turning to `COc1nc2nc(C(=O)c3ccccc3)cn2c2c1CCC(C)C2` (configuration not stated), the IC50 in test [1] was found to be 135 nM. The minimal effective dose in the test listed under Rattus norvegicus is 10 mg/kg.

`CSc1nc2nc(C(=O)c3ccccc3)cn2c2c1CSCC2` registered an IC50 in test [1] of 24 nM. For the same compound, the minimal effective dose in the test filed under Rattus norvegicus is 50 mg/kg.

In test [1], `CCOc1nc2nc(C(=O)c3ccccc3)cn2c2c1CCCCC2` displayed an IC50 of 4000 nM. For the same compound, the minimal effective dose in the test filed under Rattus norvegicus is 5 mg/kg.

Consider `O=C(Nc1nccs1)c1cn2c(n1)sc1ccccc12`, for which the concentration for half-maximal inhibition (IC50) in test [1] is greater than 10 nM.

Turning to `CCc1ccc2c(c1)sc1nc(C(=O)c3ccccc3)cn12`, the IC50 in test [1] amounted to 740 nM.

Compound `CCC(=O)c1cn2c(cc(OC)c3cc(CC)ccc32)n1` came in with an IC50 in test [1] of 135 nM. Also, in the test filed under Rattus norvegicus, the minimal effective dose amounted to 10 mg/kg.

In test [1], `CCOC(=O)N1Cc2c(OC)nc3nc(C(=O)c4ccccc4)cn3c2C1` gave an IC50 of 10000 nM. Also, in the test filed under Rattus norvegicus, the minimal effective dose came out at 50 mg/kg.

With `COc1cc2nc(C(=O)c3ccccc3)cn2c2ccc(F)cc12`, in test [1], the IC50 turned out to be 20 nM. The minimal effective dose in the test filed under Rattus norvegicus was 10 mg/kg.

`CCCc1ccc2c(c1)c(OC)cc1nc(C(=O)c3ccccc3)cn12`: in test [1], the IC50 came to 16 nM. Further, the minimal effective dose in the test filed under Rattus norvegicus turned out to be 2 mg/kg.

`CCCOC(=O)c1cn2c(n1)sc1ccccc12`: the IC50 in test [1] is 470 nM.

In turn, `COc1nc2nc(C(=O)c3ccccc3)cn2c(C)c1CC1CC1` registered an IC50 in test [1] of 30 nM. Also, the minimal effective dose in the test listed under Rattus norvegicus was 10 mg/kg.

On to `O=C(Nc1cccc(Cl)c1)c1cn2c(n1)sc1ccccc12`, for which, in test [1], the concentration for half-maximal inhibition (IC50) was greater than 10000 nM.

On to `COc1cc2nc(C(=O)c3cccs3)cn2c2ccccc12`, for which the IC50 in test [1] is 24 nM. The minimal effective dose in the test listed under Rattus norvegicus was greater than 50 mg/kg.

In the case of `CSc1nc2nc(C(=O)c3ccccc3)cn2c2c1CCCC2`, the IC50 in test [1] was 9 nM. The minimal effective dose in the test listed under Rattus norvegicus stood at 10 mg/kg.

On to `COc1nc2nc(C(=O)c3ccccc3)cn2c2c1CSC2`, for which the IC50 in test [1] amounted to 430 nM. Further, in the test filed under Rattus norvegicus, the minimal effective dose is greater than 50 mg/kg.

Consider `CC(C)OC(=O)c1cn2c(n1)sc1ccccc12`, for which the IC50 in test [1] was 160 nM.

`CCc1ccc2c(c1)c(OC)cc1nc(C(C)=O)cn12`: the IC50 in test [1] is 1300 nM. In addition, the minimal effective dose in the test listed under Rattus norvegicus is 20 mg/kg.

`CCOc1nc2nc(C(=O)c3ccccc3)cn2c2c1CCCC2` showed an IC50 in test [1] of 2000 nM. The minimal effective dose in the test listed under Rattus norvegicus is greater than 50 mg/kg.

Turning to `COc1nc2nc(C(=O)c3ccccc3)cn2c2c1CCC2`, the IC50 in test [1] came out at 200 nM. For the same compound, the minimal effective dose in the test filed under Rattus norvegicus turned out to be 20 mg/kg.

The compound `CCc1cn2cc(C(=O)c3ccccc3)nc2nc1OC` registered an IC50 in test [1] of 1500 nM. Moreover, the minimal effective dose in the test listed under Rattus norvegicus turned out to be 5 mg/kg.

As to `COc1cc2nc(C(=O)c3ccccc3)cn2c2ccc(C(C)C)cc12`, in test [1], the IC50 was 10 nM. Moreover, in the test listed under Rattus norvegicus, the minimal effective dose was 5 mg/kg.

`CCOC(=O)Cc1cn2c(n1)sc1ccccc12` came in with an IC50 in test [1] greater than 10 nM.

`COc1cc2nc(C(=O)c3ccccc3)cn2c2ccc(C)cc12` displayed an IC50 in test [1] of 21 nM. Further, in the test listed under Rattus norvegicus, the minimal effective dose came to 5 mg/kg.

With `O=C(O)c1cn2c(n1)sc1ccccc12`, the IC50 in test [1] is greater than 10 nM.

`CCCCc1c(OC)nc2nc(C(=O)c3ccccc3)cn2c1C`: the IC50 in test [1] is 42 nM. The minimal effective dose in the test listed under Rattus norvegicus worked out at 2 mg/kg.

In test [1], `CCc1ccc2c(c1)c(OC)c(C)c1nc(C(=O)c3ccccc3)cn12` came in with an IC50 of 7 nM. In addition, the minimal effective dose in the test filed under Rattus norvegicus was 2 mg/kg.

For the compound `COc1cc2nc(C(=O)c3ccccc3)cn2c2ccccc12`, the 50% inhibitory concentration (IC50) in test [1] was 57 nM. The minimal effective dose in the test filed under Rattus norvegicus amounted to 5 mg/kg.

`O=C(OC1CCCCC1)c1cn2c(n1)sc1ccccc12` came in with an IC50 in test [1] of 7100 nM.

As for `COc1cc2nc(C(=O)c3ccccc3)cn2c2cc(C)c(C)cc12`, the IC50 in test [1] was 100 nM. In addition, in the test filed under Rattus norvegicus, the minimal effective dose is 5 mg/kg.

The compound `CSc1nc2nc(C(=O)c3ccccc3)cn2c2c1CCC2` displayed a half-maximal inhibitory concentration (IC50) in test [1] of 35 nM. Further, in the test filed under Rattus norvegicus, the minimal effective dose is 2 mg/kg.

In the case of `CCc1c(OC)nc2nc(C(=O)c3ccccc3)cn2c1CC`, in test [1], the IC50 was 107 nM. For the same compound, the minimal effective dose in the test filed under Rattus norvegicus worked out at 2 mg/kg.

Take `CCc1ccc2c(c1)c(OC)c(CC)c1nc(C(=O)c3ccccc3)cn12`: the 50% inhibitory concentration (IC50) in test [1] worked out at 135 nM. The minimal effective dose in the test filed under Rattus norvegicus worked out at 20 mg/kg.

Consider `COC(=O)c1cn2c(n1)sc1ccccc12`, for which, in test [1], the IC50 stood at 60 nM.

Consider `CCOC(=O)c1cn2c(n1)sc1ccccc12`, for which the IC50 in test [1] came to 120 nM.

In turn, `O=C(OCc1ccccc1)c1cn2c(n1)sc1ccccc12` yielded an IC50 in test [1] of 50 nM.

`CCSc1nc2nc(C(=O)c3ccccc3)cn2c2c1CCC2`: in test [1], the IC50 came out at 1850 nM. Further, the minimal effective dose in the test filed under Rattus norvegicus stood at 50 mg/kg.

In test [1], `CCOC(=O)c1cn2c(n1)sc1cc(CC)ccc12` registered an IC50 of 4000 nM.

Compound `CCCc1cc(OC)nc2nc(C(=O)c3ccccc3)cn12` returned an IC50 in test [1] of 535 nM. Also, the minimal effective dose in the test listed under Rattus norvegicus came out at 1 mg/kg.

In test [1], `CC1(C)COC(c2cn3c(n2)sc2ccccc23)=N1` showed an IC50 greater than 10000 nM.

In the case of `O=C(c1ccccc1)c1cn2c(n1)sc1ccccc12`, the IC50 in test [1] is 85 nM.

In test [1], `COc1nc2nc(C(=O)c3ccccc3)cn2c2c1CCCCC2` gave an IC50 of 125 nM. Also, the minimal effective dose in the test filed under Rattus norvegicus is 10 mg/kg.

In test [1], `COc1cc(C)n2cc(C(=O)c3ccccc3)nc2n1` registered an IC50 of 800 nM. Besides, the minimal effective dose in the test filed under Rattus norvegicus was 5 mg/kg.

Turning to `CCOc1nc2nc(C(=O)c3ccccc3)cn2c2c1CCC2`, the IC50 in test [1] is greater than 10000 nM. Moreover, the minimal effective dose in the test filed under Rattus norvegicus worked out at 50 mg/kg.

Compound `COc1cc2nc(C(=O)c3ccc(C)cc3)cn2c2ccccc12` returned a half-maximal inhibitory concentration (IC50) in test [1] of 19 nM. For the same compound, in the test listed under Rattus norvegicus, the minimal effective dose is greater than 50 mg/kg.

In test [1], `CCc1ccc2c(c1)c(OC)cc1nc(C(=O)c3ccccn3)cn12` came in with an IC50 of 9 nM. Besides, in the test listed under Rattus norvegicus, the minimal effective dose amounted to 5 mg/kg.

Compound `CCCc1cc(SC)nc2nc(C(=O)c3ccccc3)cn12` displayed an IC50 in test [1] of 89 nM. In addition, the minimal effective dose in the test filed under Rattus norvegicus was determined as 10 mg/kg.

In test [1], `COc1cc2nc(C(=O)c3ccc(Cl)cc3)cn2c2ccccc12` yielded an IC50 of 96 nM. Further, the minimal effective dose in the test filed under Rattus norvegicus is greater than 50 mg/kg.

For the origin of these results see ChEMBL document CHEMBL1124258, “(Imidazo[1,2-a]pyrimidin-2-yl)phenylmethanones and related compounds as potential nonsedative anxiolytics” (J Med Chem, 1988).
